Compound activity deposited in PubChem BioAssay by The Scripps Research Institute Molecular Screening Center.
PP5 primary = inhibitors of human protein phosphatase 5 (PP5). P53041. purified PP5c, OMFP substrate fluorescence. inhibition, % at 6.7 µM. 0.18% of 320,000 active. AID 1987;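 active means inhibition above the campaign's mean inhibition across all tested compounds plus 3 SD, cut at about 9.5% in these data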
NR2E3 ag-1 = activates human photoreceptor nuclear receptor NR2E3; 0.12% of 320,000 active; AID 2300; GST-NR2E3/biotin-RetCOR TR-FRET, 1536-well; inhibition of corepressor binding, % at 4.78 µM;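 active means percent inhibition above the cutoff of mean plus 3 SD of all tested compounds, set per screening campaign, cut at about 20% in these data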
Target sequence (Q9Y5X4 whole entry, looked up): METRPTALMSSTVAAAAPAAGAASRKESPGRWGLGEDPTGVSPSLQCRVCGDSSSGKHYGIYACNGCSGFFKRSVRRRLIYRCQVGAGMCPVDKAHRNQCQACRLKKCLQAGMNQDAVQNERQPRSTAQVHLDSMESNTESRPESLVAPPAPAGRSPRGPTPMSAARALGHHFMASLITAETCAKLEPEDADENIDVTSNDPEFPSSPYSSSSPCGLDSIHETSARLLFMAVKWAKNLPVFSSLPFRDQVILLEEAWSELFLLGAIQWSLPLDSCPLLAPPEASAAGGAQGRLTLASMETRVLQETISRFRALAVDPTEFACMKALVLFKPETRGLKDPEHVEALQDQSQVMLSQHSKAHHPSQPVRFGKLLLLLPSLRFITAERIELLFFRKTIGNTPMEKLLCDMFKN
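system = GST-tagged NR2E3 plus biotinylated RetCOR corepressor | input = 1.35 nM GST-NR2E3 | also added = 7 nM biotin-RetCOR | schedule = 5 h incubation at 4 °C | measured by = TR-FRET with europium anti-GST and streptavidin-D2, 340 nm excitation | read-out = percent loss of FRET ratio relative to control wells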
NR2E3 ag-2 = activates human NR2E3 receptor; CHO-S Gal4-NCOR/VP16-NR2E3 two-hybrid, luciferase; inhibition of corepressor binding, % at 3.98 µM; Q9Y5X4; AID 602229; 0.35% of 360,000 active;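 active means inhibition above the mean of all tested compounds plus 3 SD, cut at about 70% in these data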;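 further: higher means lower luciferase signal from less NR2E3 corepressor binding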
PP1 counter = blocks human PP1-alpha phosphatase, a PP5 counter-screen; purified PP1alpha, OMFP fluorescence; inhibition, % at 6.7 µM; 0.9% of 320,000 active; AID 2235;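 active means inhibition above the mean inhibition of all tested compounds plus 3 SD, computed separately for each screening campaign, cut at about 15% in these data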
Target sequence (P62136 whole entry, looked up): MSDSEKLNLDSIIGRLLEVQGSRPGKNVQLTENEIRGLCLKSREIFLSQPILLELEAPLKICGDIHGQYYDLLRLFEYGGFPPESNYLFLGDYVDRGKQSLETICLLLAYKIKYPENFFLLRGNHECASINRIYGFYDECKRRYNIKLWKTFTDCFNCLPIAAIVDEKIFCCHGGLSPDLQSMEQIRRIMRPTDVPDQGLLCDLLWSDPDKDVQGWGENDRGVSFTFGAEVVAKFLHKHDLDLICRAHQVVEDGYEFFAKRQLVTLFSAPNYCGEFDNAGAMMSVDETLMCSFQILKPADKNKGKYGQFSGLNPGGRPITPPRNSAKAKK
NR2E3 ag confirm = NR2E3 agonism confirmed in two-hybrid assay; shares compounds with NR2E3 ag-2; 51% of 2,300 active; CHO-S mammalian two-hybrid NR2E3-NCOR, luciferase luminescence; AID 624378; inhibition, % at 3.98 µM;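 active means average inhibition above a cutoff equal to the mean inhibition of all tested compounds plus one SD, cut at about 70% in these data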
GAL4-VP16 luc = GAL4-VP16 reporter inhibition in NR2E3 agonist counterscreen | shares compounds with NR2E3 ag-2 | CHO-S GAL4-VP16 luciferase reporter, luminescence | inhibition, % at 3.98 µM | 29% of 2,300 active | AID 624379;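 active means mean inhibition above a cutoff equal to the average over all tested compounds plus one standard deviation, cut at about 70% in these data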;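 further: luciferase from a UAS reporter driven by GAL4-VP16 transactivation; higher means less reporter light so more repression of VP16 activity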
Each line names hits and unclear results; the compound was inactive in the other large screens (follow-up assays come after a bar, where shown). An excerpt weighted towards active compounds, which were near 1.3% of everything screened.

COc1cccc(C2C(C(=O)c3ccc(C)o3)=C(O)C(=O)N2c2cc(C)on2)c1 (centres undefined)	none
Nc1ncnc2c1ncn2[C@@H]1O[C@H](CO)[C@@H](O)[C@H]1O	none
CC(=NNC(=S)Nc1cccc(C)c1)c1ccccn1	none (no result: PP5 primary, NR2E3 ag-1, PP1 counter) | NR2E3 ag confirm inactive | GAL4-VP16 luc inactive
COc1cc(CNS(=O)(=O)c2ccc3c(c2)CC(C)N3C(=O)C2CCC2)cc(OC)c1OC (centres undefined)	none
O=S(=O)(c1cccs1)n1cccn1	none
COc1cc(CNC[C@H]2O[C@@H](n3ccc(N)nc3=O)[C@H](O)[C@@H]2O)ccc1OCc1cccc(Cl)c1	none (no result: PP5 primary, NR2E3 ag-1, PP1 counter)
CC1=C(C(=O)NC2CCCc3c2cnn3-c2ccc(F)cc2F)OCCO1 (centres undefined)	none | NR2E3 ag confirm inactive | GAL4-VP16 luc inactive
CCOC(=O)N1CCN(S(=O)(=O)c2ccc(C(=O)Nc3nnc(C)o3)cc2)CC1	none
CCc1ccccc1NNC(=O)c1cc(C)on1	none
C=CCc1c(C)nc(-c2ccccc2)nc1Nc1ccccc1O	none
O=C(C1CCC1)N1CCc2cc(S(=O)(=O)NCCN3CCN(c4ccccc4F)CC3)ccc21	none | NR2E3 ag confirm inactive | GAL4-VP16 luc inactive
Cc1cccc(OCC(=O)Oc2ccc(Cl)cc2)c1	none
CC[N+]1(CC(O)COC2CC(C)CC(C)(C)C2)CCOCC1 (centres undefined)	none
Cc1ccc2c(c1)CCCN2C(=O)CCc1nc2ccccc2c(=O)[nH]1	none
CCOc1ccc(Nc2cc(C)nc(-n3nc(C)cc3C)n2)cc1	NR2E3 ag-2 83.6 | NR2E3 ag confirm inactive | GAL4-VP16 luc inactive
Oc1ccc(Cl)cc1Sc1cc(Cl)ccc1O	none (no result: PP5 primary, NR2E3 ag-1, PP1 counter) | NR2E3 ag confirm 100.2 | GAL4-VP16 luc inactive
O=c1ccc2cc(S(=O)(=O)N3CCN(c4ccccc4F)CC3)ccc2o1	none
O=C(COC(=O)/C=C/c1ccco1)NCCN1C(=O)CSC1=O	none (no result: PP5 primary, NR2E3 ag-1, PP1 counter)
CCOC(=O)c1[nH]cnc1C(=O)N1CCC(C)CC1	none
CCCn1c(=O)c(C(=O)Nc2ncccc2O)c(O)c2ccccc21	none (no result: PP5 primary, NR2E3 ag-1, PP1 counter)
COc1ccc(NS(=O)(=O)c2ccc3oc(SC)nc3c2)cc1	NR2E3 ag-2 74 | NR2E3 ag confirm inactive | GAL4-VP16 luc inactive
Cc1ccc(Cl)cc1N1CCN(C(=O)C2CCN(S(=O)(=O)c3cccnc3)CC2)CC1	none | NR2E3 ag confirm inactive | GAL4-VP16 luc inactive
O=C(NCC(c1ccco1)N1CCCC1)c1ccc(Cl)c(S(=O)(=O)N2CCc3ccccc32)c1 (centres undefined)	none | NR2E3 ag confirm inactive | GAL4-VP16 luc inactive
COc1ccc(CNS(=O)(=O)c2ccc3c(c2)CC(C)N3C(=O)C2CC2)cc1 (centres undefined)	NR2E3 ag-2 95 | NR2E3 ag confirm 89 | GAL4-VP16 luc 75
Cc1cccc(C(=O)N[C@H](C(=O)Nc2ncc(C)s2)C(C)C)c1	NR2E3 ag-2 85 | NR2E3 ag confirm 98 | GAL4-VP16 luc inactive
Cc1ccn2c(CNCC3OCCc4ccccc43)c(C(=O)N3CCCCCC3)nc2c1 (centres undefined)	none
CCOC(=O)[C@]12CCC=C1N(CCC1=CCCCC1)C(=O)[C@H](CC(=O)NCc1cccs1)C2	none (no result: PP5 primary, NR2E3 ag-1, PP1 counter)
Cc1ccc(Cl)cc1N1CCN(C(=O)CN(C2CCCCC2)S(C)(=O)=O)CC1	none | NR2E3 ag confirm inactive | GAL4-VP16 luc inactive
CN(C)S(=O)(=O)N1CCC(Oc2cccc(C(=O)NC3CCOC3)c2)CC1 (centres undefined)	none
S=c1[nH]cnc2scc(-c3ccc(Cl)cc3)c12	none | NR2E3 ag confirm inactive | GAL4-VP16 luc inactive
Cc1sc2ncnc(Nc3ccccc3)c2c1C	none
CCOC(=O)C1=Nc2ccccc2C1=[N+]=[N-]	NR2E3 ag-2 97.0 | NR2E3 ag confirm inactive | GAL4-VP16 luc 79.4
Cc1cc(OCc2cc(C(=O)N3CCN(C)C(=O)[C@@H]3C)no2)cc(C)c1Cl	none | NR2E3 ag confirm inactive | GAL4-VP16 luc inactive
c1ccc(-c2csc3ncnc(NCC4COc5ccccc5O4)c23)cc1 (centres undefined)	NR2E3 ag-2 91.3 | NR2E3 ag confirm 97.9 | GAL4-VP16 luc 89.3
COc1ccccc1NC(=S)NN=C(C)c1ccccn1	NR2E3 ag-2 78.3 (no result: PP5 primary, NR2E3 ag-1, PP1 counter) | NR2E3 ag confirm inactive | GAL4-VP16 luc inactive
CC(C)COC(=O)NCCOC(=O)Nc1cccc(Cl)c1	NR2E3 ag-2 72.6 | NR2E3 ag confirm 88.9 | GAL4-VP16 luc 72.4
CCCCN(C(=O)c1c(CC)noc1C)c1c(N)n(CCC)c(=O)[nH]c1=O	none
Cc1cccc(-n2ncc3c2CCCC3NC(=O)C2(C(N)=O)CC2)c1C (centres undefined)	NR2E3 ag-2 77.7 | NR2E3 ag confirm 77.5 | GAL4-VP16 luc inactive
Cc1cc(=O)oc2cc(OCCSCCN3CCCCC3)ccc12	none
Cc1ccc(Nc2nc(N)c([N+](=O)[O-])c(N3CCOCC3)n2)cc1C	none | NR2E3 ag confirm inactive | GAL4-VP16 luc inactive
O=C(NCc1cc(Cl)cc(Cl)c1)c1csc([C@@H]2C[C@H](O)[C@@H](CO)O2)n1	none (no result: PP5 primary, NR2E3 ag-1, PP1 counter)
O=C(c1cc(COc2cccc(C(F)(F)F)c2)on1)N1CCC(Oc2cccnc2)CC1	NR2E3 ag-2 77.6 | NR2E3 ag confirm 92.3 | GAL4-VP16 luc 74.8
Nc1ncnc2c(C3OC(CO)C(O)C3O)c[nH]c12 (centres undefined)	NR2E3 ag-2 102.9 (no result: PP5 primary, NR2E3 ag-1, PP1 counter) | NR2E3 ag confirm 100.6 | GAL4-VP16 luc 99.4
O=C(COc1ccccc1-c1ccccc1)NN=C1CCCC1	none | NR2E3 ag confirm inactive | GAL4-VP16 luc inactive
CCOC(=O)Nc1ccc2c(c1)C(=NNC(=S)NC)c1ccccc1-2	NR2E3 ag-2 86 (no result: PP5 primary, NR2E3 ag-1, PP1 counter) | NR2E3 ag confirm inactive | GAL4-VP16 luc inactive
COc1ccc(N2CCN(C(=O)c3csc4ccccc34)CC2)cc1	none
Cc1ccc(Nc2nc(N)c([N+](=O)[O-])c(N3CCC(C)CC3)n2)cc1C	none
N#Cc1c(-c2ccncc2)c2c([nH]c1=S)CCCC2	none
COc1ccc(C(=O)N2CCC(C)(C(=O)NS(=O)(=O)C3CC3)C2)c(OC)c1 (centres undefined)	none (no result: PP5 primary, NR2E3 ag-1, PP1 counter)
CC(C)NC(=S)N/N=C/c1cc(Br)ccc1O	NR2E3 ag-2 72.5 | NR2E3 ag confirm inactive | GAL4-VP16 luc inactive
Cc1cc(C)c(C(=O)/C=C/c2cccc3ccccc23)c(=O)[nH]1	none | NR2E3 ag confirm inactive | GAL4-VP16 luc inactive
CC(=O)OC[C@]12CC[C@H]3[C@@](C)(CC[C@H]4C(C)(C)CCC[C@]34C)[C@@H]1CC(C1=CC(=O)OC1O)O2 (some centres undefined)	NR2E3 ag-2 102.3 (no result: PP5 primary, NR2E3 ag-1, PP1 counter) | NR2E3 ag confirm 100.0 | GAL4-VP16 luc 99.8
COc1ccc(S(=O)(=O)Nc2ccc3c(c2)n(C)c(=O)n3C)cc1C	none
CC(NC(=O)c1cc2c(s1)CS(=O)(=O)C2)c1ccccc1 (centres undefined)	none
COc1ccccc1-c1cnc(C(O)c2ccc(SC)cc2)[nH]1 (centres undefined)	none (no result: PP5 primary, NR2E3 ag-1, PP1 counter)
O=C(Nc1cccc(NC(=O)c2c(F)cccc2F)n1)c1c(F)cccc1F	none | NR2E3 ag confirm 79.4 | GAL4-VP16 luc inactive
